Measurements gathered from unrelated publications.
Protocols differ between the studies behind these lines. Converted amounts (≈) assume the structure as drawn.

CCCCCCC/C=C/C(=O)N1C(=O)/C(=C(\O)c2ccc(F)cc2)C(=O)C1CC(C)C (centres unmarked)
MIC (Proteus mirabilis; microbial growth; ATCC25933): > 200 µg/mL

N#CC(=Cc1cn(-c2ccccc2)nc1-c1ccccc1)C1=NC(=O)CS1
inhibition zone (Acinetobacter baumannii; microbial growth, well diffusion; 100000 µg/mL): 26 mm

CCOC(=O)N[C@H](CC(C)C)C(=O)N1CCC[C@@H]1C(=O)Nc1ccc(C#CC#Cc2ccc(NC(=O)[C@H]3CCCN3C(=O)[C@@H](CC(C)C)NC(=O)OCC)cc2)cc1
EC50 (Hepatitis C virus; viral replication, inhibitor, luciferase; Huh-5-2, GETYPE1B; 72 h, replicon): > 10000 nM

CC1(C)OC[C@@]2(C)[C@H]3CC[C@@H]4CN(Cc5ccc(F)c(Cl)c5)[C@@H](C5=CCOC5=O)C[C@H]4[C@]3(C)CC[C@H]2O1
inhibition (unidentified human coronavirus; cytopathic effect; MRC5; 25 µM, 72 h): 51.6%

Nc1nc2c(ncn2[C@@H]2O[C@H](CO)[C@@H](F)[C@@H]2F)c(=O)[nH]1
EC90 (Hepatitis C virus; viral replication, inhibitor; Huh-7; replicon): > 10 µM

CC1(C)OC[C@@]2(C)[C@H]3CC[C@@H]4CN(Cc5cccs5)[C@@H](C5=CCOC5=O)C[C@H]4[C@]3(C)CC[C@H]2O1
inhibition (unidentified human coronavirus; cytopathic effect; MRC5; 25 µM, 72 h): 38.4%

Cc1c(NN=C2SC(C(C#N)=Cc3ccccc3)=NC2=O)c(=O)n(-c2ccccc2)n1C
inhibition zone (Acinetobacter baumannii; microbial growth, well diffusion; 100000 µg/mL): 16 mm

Nc1nc(Cl)c2ncn([C@@H]3O[C@H](CO)[C@@H](F)[C@@H]3F)c2n1
EC50 (Hepatitis C virus; viral replication, inhibitor; Huh-7; replicon): > 10000 nM

CCOC(=O)N[C@@H](C(=O)N1CCC[C@@H]1C(=O)Nc1ccc(C#CC#Cc2ccc(NC(=O)[C@H]3CCCN3C(=O)[C@H](NC(=O)OCC)C(C)C)cc2)cc1)C(C)C
EC50 (Hepatitis C virus; viral replication, inhibitor, luciferase; Huh-5-2, GETYPE1B; 72 h, replicon): > 10000 nM

Nc1nc(Cl)c2ncn([C@@H]3O[C@H](COC(=O)c4ccccc4)[C@@H](F)[C@@H]3F)c2n1
EC90 (Hepatitis C virus; viral replication, inhibitor; Huh-7; replicon): 10 µM

C[C@]1(CO)[C@H]2CC[C@@H]3CN(Cc4ccco4)[C@@H](C4=CCOC4=O)C[C@H]3[C@]2(C)CC[C@H]1O
inhibition (unidentified human coronavirus; cytopathic effect; MRC5; 25 µM, 72 h): -7.7%

COc1nc(OC)c2ncn([C@@H]3O[C@H](CO)[C@@H](F)[C@@H]3F)c2n1
EC90 (Hepatitis C virus; viral replication, inhibitor; Huh-7; replicon): > 10 µM

CC(=O)OC[C@@]1(C)[C@H]2CC[C@@H]3CN(Cc4cccc5ccccc45)[C@@H](C4=CCOC4=O)C[C@H]3[C@]2(C)CC[C@H]1OC(C)=O
inhibition (unidentified human coronavirus; cytopathic effect; MRC5; 25 µM, 72 h): 106%

Cc1ccc(S(=O)(=O)Nc2nc(N)c(-c3nc4ccccc4s3)c(-c3ccc(F)cc3)n2)cc1
IC50 (Enterovirus B; plaque formation; BGM, B4): 82 µg/mL (≈ 167 µM)

CC1(C)OC[C@@]2(C)[C@H]3CC[C@@H]4CN(Cc5ccccc5C5CC5)[C@@H](C5=CCOC5=O)C[C@H]4[C@]3(C)CC[C@H]2O1
inhibition (unidentified human coronavirus; cytopathic effect; MRC5; 25 µM, 72 h): 93.2%

CCCCCCC/C=C/C(=O)N1C(=O)/C(=C(/C)O)C(=O)C1CCC(=O)O (centres unmarked)
MIC (Proteus mirabilis; microbial growth; ATCC25933): > 200 µg/mL

CO[C@@H](C(N)=O)[C@H](NC(=O)c1ccc(NC(=O)c2ccc(C#N)cc2)cc1)C(=O)Nc1ccc(C(=O)Nc2ccc(C(=O)Nc3ccc(C(=O)O)cc3)c(O)c2OC(C)C)cc1
MIC (Proteus mirabilis; microbial growth; DSM4479): 4 µg/mL (≈ 4.75 µM)

CCCCC(=O)N1C(=O)/C(=C(/C)O)C(=O)C1CC(C)C (centres unmarked)
MIC (Proteus mirabilis; microbial growth; ATCC25933): > 200 µg/mL

CCOC(=O)N[C@H](C(=O)N1CCC[C@H]1C(=O)Nc1cccc(C#CC#Cc2cccc(NC(=O)[C@@H]3CCCN3C(=O)[C@@H](NC(=O)OCC)C(C)C)c2)c1)C(C)C
EC50 (Hepatitis C virus; viral replication, inhibitor, luciferase; Huh-5-2, GETYPE1B; 72 h, replicon): 451 nM

CCCCCCC/C=C/C(=O)N1CC(=O)/C(=C(\C)O)C1=O
MIC (Proteus mirabilis; microbial growth; ATCC25933): > 200 µg/mL

CCCCOC(=O)N[C@H](C(=O)N1CCC[C@H]1C(=O)Nc1ccc(C#CC#Cc2ccc(NC(=O)[C@@H]3CCCN3C(=O)[C@@H](NC(=O)OCCCC)C(C)C)cc2)cc1)C(C)C
EC50 (Hepatitis C virus; viral replication, inhibitor, luciferase; Huh-5-2, GETYPE1B; 72 h, replicon): 919 nM

Cc1ccc(S(=O)(=O)Nc2ncc(-c3nc4ccccc4s3)c(N)n2)cc1
IC50 (Enterovirus B; plaque formation; BGM, B4): 110 µg/mL (≈ 277 µM)

C[C@]1(CO)[C@H]2CC[C@@H]3CN(Cc4ccc(F)c(Cl)c4)[C@@H](C4=CCOC4=O)C[C@H]3[C@]2(C)CC[C@H]1O
inhibition (unidentified human coronavirus; cytopathic effect; MRC5; 25 µM, 72 h): 20%

CCCCCCC/C=C/C(=O)N1C(=O)/C(=C(/C)O)C(=O)C1Cc1ccc(O)cc1 (centres unmarked)
MIC (Proteus mirabilis; microbial growth; ATCC25933): > 200 µg/mL

Cc1ccc(-c2nn(-c3ccccc3)cc2C=c2sc(=CC#N)[nH]c2=O)cc1
inhibition zone (Acinetobacter baumannii; microbial growth, well diffusion; 100000 µg/mL): 14 mm

CCCCCCC/C=C/C(=O)N1C(=O)/C(=C(\O)c2ccncc2)C(=O)C1CC(C)C (centres unmarked)
MIC (Proteus mirabilis; microbial growth; ATCC25933): > 200 µg/mL

N#Cc1cc(-c2nc3ccccc3s2)c(=O)n(NS(=O)(=O)c2ccccc2)c1N
IC50 (Enterovirus B; plaque formation; BGM, B4): 84 µg/mL (≈ 198 µM)

Nc1nc(N)c2ncn([C@@H]3O[C@H](CO)[C@@H](F)[C@@H]3F)c2n1
EC50 (Hepatitis C virus; viral replication, inhibitor; Huh-7; replicon): > 10000 nM

Cc1c(NC(=O)CC2=NC(=O)CS2)c(=O)n(-c2ccccc2)n1C
MBC (Acinetobacter baumannii; microbial killing, broth dilution): 0.25 µg/mL

C[C@@]12COCO[C@@H]1CC[C@]1(C)[C@@H]2CC[C@@H]2CN(Cc3ccc(F)cc3)[C@@H](C3=CCOC3=O)C[C@H]21
inhibition (unidentified human coronavirus; cytopathic effect; MRC5; 25 µM, 72 h): 32%

CCOC(=O)C=c1[nH]c(=O)c(=Cc2cn(-c3ccccc3)nc2-c2ccc(C)cc2)s1
inhibition zone (Acinetobacter baumannii; microbial growth, well diffusion; 100000 µg/mL): 11 mm

CC(=O)OC[C@@]1(C)[C@H]2CC[C@@H]3CN(C(C)C)[C@@H](C4=CCOC4=O)C[C@H]3[C@]2(C)CC[C@H]1OC(C)=O
inhibition (unidentified human coronavirus; cytopathic effect; MRC5; 25 µM, 72 h): 80%

CN[C@H](CC(C)C)C(=O)N[C@H]1C(=O)N[C@@H](CC(N)=O)C(=O)N[C@H]2C(=O)N[C@H]3C(=O)N[C@H](C(=O)N[C@H](C(=O)O)c4cc(O)cc(O)c4-c4cc3ccc4O)[C@H](O)c3ccc(c(Cl)c3)Oc3cc2cc(c3O[C@@H]2O[C@H](CO)[C@@H](O)[C@H](O)[C@H]2O[C@H]2C[C@](C)(N)[C@H](O)[C@H](C)O2)Oc2ccc(cc2Cl)[C@H]1O
MBC (Acinetobacter baumannii; microbial killing, broth dilution; BAA747): > 128 µM

COC(=O)N[C@H](C(=O)N1CCC[C@H]1c1ncc(-c2ccc(-c3ccc(-c4cnc([C@@H]5CCCN5C(=O)[C@@H](NC(=O)OC)C(C)C)[nH]4)cc3)cc2)[nH]1)C(C)C
EC50 (Hepatitis C virus; viral replication, inhibitor; GETYPE1A; replicon): 0.05 nM

O=C(CNc1nc(NS(=O)(=O)c2ccccc2)ncc1-c1nc2ccccc2s1)c1ccc(Cl)cc1
IC50 (Enterovirus B; plaque formation; BGM, B4): 92 µg/mL (≈ 172 µM)

N#CC(=Cc1ccccc1O)C1=NC(=O)C(=Cc2cn(-c3ccccc3)nc2-c2ccccc2)S1
inhibition zone (Acinetobacter baumannii; microbial growth, well diffusion; 100000 µg/mL): 25 mm

COc1nc(Cl)nc2c1ncn2[C@@H]1O[C@H](CO)[C@@H](F)[C@@H]1F
EC50 (Hepatitis C virus; viral replication, inhibitor; Huh-7; replicon): > 10000 nM

CCOC(=O)c1cc(C#N)c(=O)n(NS(=O)(=O)c2ccccc2)c1N
IC50 (Enterovirus B; plaque formation; BGM, B4): 88 µg/mL (≈ 243 µM)

CCOC(=O)N[C@H](CC(C)C)C(=O)N1CCC[C@@H]1C(=O)Nc1cccc(C#CC#Cc2cccc(NC(=O)[C@H]3CCCN3C(=O)[C@@H](CC(C)C)NC(=O)OCC)c2)c1
EC50 (Hepatitis C virus; viral replication, inhibitor, luciferase; Huh-5-2, GETYPE1B; 72 h, replicon): 410 nM

OC[C@H]1O[C@@H](n2cnc3c(NCc4ccccc4)nc(Cl)nc32)[C@@H](F)[C@@H]1F
EC90 (Hepatitis C virus; viral replication, inhibitor; Huh-7; replicon): 9.9 µM

CC(C)[C@H](NC(=O)OCc1ccccc1)C(=O)N1CCC[C@H]1C(=O)Nc1cccc(C#CC#Cc2cccc(NC(=O)[C@@H]3CCCN3C(=O)[C@@H](NC(=O)OCc3ccccc3)C(C)C)c2)c1
EC50 (Hepatitis C virus; viral replication, inhibitor, luciferase; Huh-5-2, GETYPE1B; 72 h, replicon): > 10000 nM

O=C(OC[C@H]1O[C@H](n2cnc3c(Cl)nc(Cl)nc32)[C@@H](F)[C@@H]1F)c1ccccc1
EC90 (Hepatitis C virus; viral replication, inhibitor; Huh-7; replicon): < 10 µM

COC(=O)N[C@H](CC(C)C)C(=O)N1CCC[C@H]1C(=O)Nc1cccc(C#CC#Cc2cccc(NC(=O)[C@@H]3CCCN3C(=O)[C@@H](CC(C)C)NC(=O)OC)c2)c1
EC50 (Hepatitis C virus; viral replication, inhibitor, luciferase; GETYPE4A; replicon): 18.6 nM

CCOC(=O)c1c(N)csc1-c1cn(-c2ccccc2)nc1-c1ccc(C)cc1
MBC (Acinetobacter baumannii; microbial killing, broth dilution): 0.25 µg/mL
